Experimental data from ChEMBL document CHEMBL4270526, “A novel NAE/UAE dual inhibitor LP0040 blocks neddylation and ubiquitination leading to growth inhibition and apoptosis of cancer cells” (Eur J Med Chem, 2018).
Active and inactive are the calls of the source. The calls are words filed in the database; no cut-off is given here.

What was measured:
A549 = experiment: Antiproliferative activity against human A549 cells after 48 hrs by CCK8 assay; assay type: functional, cell-based; conditions: A549, 48 h
How it was run: (§1)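 Cells seeded at 6 × 10^3 cells/well and left 12 h at 37 °C, 5% CO2. Medium then replaced with serial compound dilutions, bortezomib as positive control. After 48 h, CCK-8 added for 4 h and absorbance read at 450 nm. Three repeats; IC50 from normalized nonlinear regression of inhibition curves.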

K562 = experiment: Antiproliferative activity against human K562 cells after 48 hrs by CCK8 assay; assay type: functional, cell-based; conditions: K562, 48 h; how it was run: as §1
HCT-116 = experiment: Antiproliferative activity against human HCT116 cells after 48 hrs by CCK8 assay; assay type: functional, cell-based; conditions: HCT-116, 48 h; how it was run: as §1
BXPC-3 = experiment: Antiproliferative activity against human BxPC3 cells after 48 hrs by CCK8 assay; assay type: functional, cell-based; conditions: BXPC-3, 48 h; how it was run: as §1
SK-OV-3 = experiment: Antiproliferative activity against human SKOV3 cells after 48 hrs by CCK8 assay; assay type: functional, cell-based; conditions: SK-OV-3, 48 h; how it was run: as §1
[1] = Antiproliferative activity against HEK293T cells after 48 hrs by CCK8 assay; assay type: cell-based, HEK-293T; conditions: human, read-out: LC50
[2] = Selectivity index, ratio of IC50 for human LO2 cells to IC50 for human AGS cells; assay type: toxicity; conditions: LO2 cells versus AGS cells, read-out: Ratio IC50
[3] = molecular target: T1, NEDD8 activating enzyme (Homo sapiens) (UniProt Q8TBC4+Q13564); experiment: Inhibition of NAE in human AGS cells assessed as reduction in Ubc12-NEDD8 conjugation level after 24 hrs by Western blot analysis; assay type: cell-based
How it was run: (§2)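 AGS cells given 2, 4, 6, 8 or 10 μM compound or 0.1% DMSO for 24 h, washed in ice-cold PBS and lysed in RIPA on ice. Equal protein loads run by SDS-PAGE: non-reducing for NEDD8/SUMO/Ub conjugates, reducing for p27, NRF2, CDT1 and cleaved caspase-3. Blotted to PVDF with primary antibody overnight at 4 °C and HRP secondary, ECL detection, densitometry. Three repeats.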

[4] = molecular target: T1, NEDD8 activating enzyme (Homo sapiens); experiment: Inhibition of NAE in human AGS cells assessed as reduction in Cullins-NEDD8 conjugation level after 24 hrs by Western blot analysis; assay type: cell-based; how it was run: as §2
[5] = molecular target: T1, NEDD8 activating enzyme (Homo sapiens); experiment: Inhibition of NAE-mediated CRL neddylation in human AGS cells assessed as increase in p27 level up to 10 uM after 24 hrs by Western blot analysis; assay type: cell-based; how it was run: as §2
[6] = molecular target: T1, NEDD8 activating enzyme (Homo sapiens); experiment: Inhibition of NAE-mediated CRL neddylation in human AGS cells assessed as increase in NRF2 level up to 10 uM after 24 hrs by Western blot analysis; assay type: cell-based; how it was run: as §2
AGS [7] = experiment: Inhibition of UAE in human AGS cells assessed as reduction in Ubc10-Ub conjugation level at 2 to 10 uM after 24 hrs by Western blot analysis; assay type: cell-based
How it was run: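 AGS cells (Ham's F12/10% FBS) exposed to 2, 4, 6, 8 or 10 µM compound, or 0.1% DMSO, for 24 h. RIPA lysates of equal protein run on non-reducing SDS-PAGE. Western blot for Ubc10-Ub or USE1-Ub, with densitometry. Three repeats.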

[8] = molecular target: Serine/threonine-protein kinase B-raf (Homo sapiens) (UniProt P15056); experiment: Inhibition of B-raf (unknown origin) at 30 uM relative to control
[9] = molecular target: Cyclin-dependent kinase 1 (Homo sapiens) (UniProt P06493); experiment: Inhibition of CDK1 (unknown origin) at 30 uM relative to control
[10] = molecular target: Serine/threonine-protein kinase Chk2 (Homo sapiens) (UniProt O96017); experiment: Inhibition of CHK2 (unknown origin) at 30 uM relative to control
[11] = molecular target: Tyrosine-protein kinase Lck (Homo sapiens) (UniProt P06239); experiment: Inhibition of LCK (unknown origin) at 30 uM relative to control
[12] = molecular target: Serine/threonine-protein kinase PLK1 (Homo sapiens) (UniProt P53350); experiment: Inhibition of PLK (unknown origin) at 30 uM relative to control
[13] = molecular target: RAC-alpha serine/threonine-protein kinase (Homo sapiens) (UniProt P31749); experiment: Inhibition of AKT (unknown origin) at 30 uM relative to control
[14] = molecular target: Epidermal growth factor receptor (Homo sapiens) (UniProt P00533); experiment: Inhibition of EGFR (unknown origin) at 30 uM relative to control
[15] = molecular target: Inhibitor of nuclear factor kappa-B kinase subunit beta (Homo sapiens) (UniProt O14920); experiment: Inhibition of IKKB (unknown origin) at 30 uM relative to control
Homo sapiens = species on record: Homo sapiens; experiment: Inhibition of UAE (unknown origin) assessed as reduction in Ubc10-Ub conjugation level up to 10 uM pretreated for 10 mins followed by Mg2+ and ATP addition measured after 60 mins by Western blot analysis
How it was run: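 Cell-free assay with UAE 2.5 µM, Ub 250 µM and E2 Ubc10 50 µM (stock concentrations) plus inhibitor, preincubated 10 min at 37 °C. Reaction started with 10 mM Mg2+/ATP (stock), run 60 min at 37 °C, quenched with EDTA. Non-reducing 15% SDS-PAGE, Ubc10-Ub thioester detected by western blot. No-ATP negative control.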

AGS [16] = experiment: Induction of apoptosis in human AGS cells assessed as live cells at 4 uM after 36 hrs by Annexin-V-FITC/propidium iodide staining based flow cytometry (reference value: 92.84%); assay type: functional
AGS [17] = experiment: Induction of apoptosis in human AGS cells assessed as late apoptotic cells at 6 uM after 36 hrs by Annexin-V-FITC/propidium iodide staining based flow cytometry (reference value: 1.71%); assay type: functional
AGS [18] = experiment: Induction of apoptosis in human AGS cells assessed as early apoptotic cells at 8 uM after 36 hrs by Annexin-V-FITC/propidium iodide staining based flow cytometry (reference value: 4.44%); assay type: functional
AGS [19] = experiment: Induction of apoptosis in human AGS cells after 36 hrs by Annexin-V-FITC/propidium iodide staining based flow cytometry; assay type: functional, cell-based
AGS [20] = experiment: Induction of apoptosis in human AGS cells assessed as increase in cleaved caspase-3 level up to 10 uM after 24 hrs by Western blot analysis; assay type: functional, cell-based; how it was run: as §2
AGS [21] = experiment: Synergistic antiproliferative activity against human AGS cells assessed as combination index constant at 1 uM after 48 hrs in presence of 7.5 nM BTZ by CCK8 assay; assay type: functional
How it was run: (§3)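 AGS cells at 6×10^3/well attached for 12 h, then exposed for 48 h to compound, bortezomib, or both at set concentrations. CCK-8 added for 4 h, then OD read at 450 nm. Inhibition rates E used for q = E(combo)/(E1+E2−E1×E2). Triplicate experiments.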

AGS [22] = experiment: Synergistic antiproliferative activity against human AGS cells assessed as combination index constant at 1.25 uM after 48 hrs in presence of 7.5 nM BTZ by CCK8 assay; assay type: functional; how it was run: as §3
AGS [23] = experiment: Synergistic antiproliferative activity against human AGS cells assessed as combination index constant at 1 uM after 48 hrs in presence of 10 nM BTZ by CCK8 assay; assay type: functional; how it was run: as §3
AGS [24] = experiment: Synergistic antiproliferative activity against human AGS cells assessed as combination index constant at 1.5 uM after 48 hrs in presence of 10 nM BTZ by CCK8 assay; assay type: functional; how it was run: as §3

Chain of Serine/threonine-protein kinase Chk2 (Homo sapiens) (O96017 whole entry): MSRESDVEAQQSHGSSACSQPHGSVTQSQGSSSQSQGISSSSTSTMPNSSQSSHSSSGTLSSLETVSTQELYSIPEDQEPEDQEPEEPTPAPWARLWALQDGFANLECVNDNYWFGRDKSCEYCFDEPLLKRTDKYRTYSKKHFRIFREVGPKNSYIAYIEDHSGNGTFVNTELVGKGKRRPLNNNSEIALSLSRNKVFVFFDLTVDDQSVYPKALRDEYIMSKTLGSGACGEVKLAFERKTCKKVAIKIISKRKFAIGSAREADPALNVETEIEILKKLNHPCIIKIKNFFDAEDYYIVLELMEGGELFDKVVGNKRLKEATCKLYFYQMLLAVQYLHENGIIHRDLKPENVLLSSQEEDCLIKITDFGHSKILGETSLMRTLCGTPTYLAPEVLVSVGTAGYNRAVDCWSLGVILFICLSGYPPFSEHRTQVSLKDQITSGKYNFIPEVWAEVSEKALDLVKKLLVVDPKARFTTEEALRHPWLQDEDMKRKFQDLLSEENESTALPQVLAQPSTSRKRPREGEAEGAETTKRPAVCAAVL
Chain of Epidermal growth factor receptor (Homo sapiens) (P00533 whole entry): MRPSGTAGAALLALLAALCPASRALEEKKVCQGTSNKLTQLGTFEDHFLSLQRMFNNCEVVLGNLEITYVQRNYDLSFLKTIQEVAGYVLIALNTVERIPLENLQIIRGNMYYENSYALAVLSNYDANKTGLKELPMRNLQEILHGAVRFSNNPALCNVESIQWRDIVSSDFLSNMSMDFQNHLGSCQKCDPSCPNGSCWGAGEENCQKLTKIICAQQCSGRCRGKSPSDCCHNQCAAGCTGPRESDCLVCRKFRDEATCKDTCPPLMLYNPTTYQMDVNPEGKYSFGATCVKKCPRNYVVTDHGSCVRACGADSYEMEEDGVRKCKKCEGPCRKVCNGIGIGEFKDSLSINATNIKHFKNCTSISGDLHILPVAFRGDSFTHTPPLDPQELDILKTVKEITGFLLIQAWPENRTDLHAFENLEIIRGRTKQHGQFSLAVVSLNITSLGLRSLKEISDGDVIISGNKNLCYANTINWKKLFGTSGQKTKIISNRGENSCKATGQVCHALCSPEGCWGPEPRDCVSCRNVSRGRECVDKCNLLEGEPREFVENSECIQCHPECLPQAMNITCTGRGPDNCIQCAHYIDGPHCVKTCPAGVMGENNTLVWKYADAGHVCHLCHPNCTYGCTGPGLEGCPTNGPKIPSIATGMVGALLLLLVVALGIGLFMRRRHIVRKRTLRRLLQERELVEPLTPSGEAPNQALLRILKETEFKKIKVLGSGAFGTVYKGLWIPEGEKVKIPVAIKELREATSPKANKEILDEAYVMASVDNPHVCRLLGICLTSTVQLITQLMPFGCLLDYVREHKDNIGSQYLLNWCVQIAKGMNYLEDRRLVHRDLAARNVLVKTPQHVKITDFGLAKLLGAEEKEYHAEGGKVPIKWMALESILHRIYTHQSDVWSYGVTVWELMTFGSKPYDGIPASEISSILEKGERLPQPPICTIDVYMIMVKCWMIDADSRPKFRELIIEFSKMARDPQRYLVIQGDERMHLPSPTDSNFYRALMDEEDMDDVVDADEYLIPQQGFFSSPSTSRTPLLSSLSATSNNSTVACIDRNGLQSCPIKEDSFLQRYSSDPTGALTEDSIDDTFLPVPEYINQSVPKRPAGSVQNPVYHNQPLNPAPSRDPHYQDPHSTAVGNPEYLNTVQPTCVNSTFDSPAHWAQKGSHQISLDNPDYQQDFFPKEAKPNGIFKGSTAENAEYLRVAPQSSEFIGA
Chain of Inhibitor of nuclear factor kappa-B kinase subunit beta (Homo sapiens) (O14920 whole entry): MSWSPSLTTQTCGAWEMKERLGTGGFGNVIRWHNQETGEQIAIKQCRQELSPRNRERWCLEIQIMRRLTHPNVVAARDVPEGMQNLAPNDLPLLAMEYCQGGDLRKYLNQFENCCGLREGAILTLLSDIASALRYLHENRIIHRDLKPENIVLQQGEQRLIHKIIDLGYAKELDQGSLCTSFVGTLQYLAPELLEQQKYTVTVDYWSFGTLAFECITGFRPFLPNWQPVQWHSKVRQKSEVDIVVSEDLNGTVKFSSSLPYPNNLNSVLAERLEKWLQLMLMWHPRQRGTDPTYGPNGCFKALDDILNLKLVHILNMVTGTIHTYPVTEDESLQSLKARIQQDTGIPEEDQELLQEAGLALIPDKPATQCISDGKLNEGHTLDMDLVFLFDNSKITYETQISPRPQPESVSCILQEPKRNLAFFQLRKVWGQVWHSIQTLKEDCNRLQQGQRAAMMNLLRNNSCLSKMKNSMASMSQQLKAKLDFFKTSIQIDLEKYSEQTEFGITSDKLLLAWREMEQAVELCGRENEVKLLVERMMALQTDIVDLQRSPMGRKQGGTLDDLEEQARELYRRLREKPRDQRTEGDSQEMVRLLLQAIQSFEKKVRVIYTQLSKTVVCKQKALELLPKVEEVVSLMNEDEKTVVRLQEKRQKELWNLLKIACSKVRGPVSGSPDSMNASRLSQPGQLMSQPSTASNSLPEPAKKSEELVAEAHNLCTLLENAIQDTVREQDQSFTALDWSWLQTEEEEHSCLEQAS
Chain of Cyclin-dependent kinase 1 (Homo sapiens) (P06493 whole entry, looked up): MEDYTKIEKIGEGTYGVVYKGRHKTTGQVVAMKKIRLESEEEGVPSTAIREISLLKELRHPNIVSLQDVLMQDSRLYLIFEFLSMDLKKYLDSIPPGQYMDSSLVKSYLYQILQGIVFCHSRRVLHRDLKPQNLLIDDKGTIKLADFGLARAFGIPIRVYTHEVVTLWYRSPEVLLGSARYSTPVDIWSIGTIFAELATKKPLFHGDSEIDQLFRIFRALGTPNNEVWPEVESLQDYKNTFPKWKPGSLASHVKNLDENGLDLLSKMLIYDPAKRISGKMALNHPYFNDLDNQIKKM
Chain of Serine/threonine-protein kinase PLK1 (Homo sapiens) (P53350 whole entry): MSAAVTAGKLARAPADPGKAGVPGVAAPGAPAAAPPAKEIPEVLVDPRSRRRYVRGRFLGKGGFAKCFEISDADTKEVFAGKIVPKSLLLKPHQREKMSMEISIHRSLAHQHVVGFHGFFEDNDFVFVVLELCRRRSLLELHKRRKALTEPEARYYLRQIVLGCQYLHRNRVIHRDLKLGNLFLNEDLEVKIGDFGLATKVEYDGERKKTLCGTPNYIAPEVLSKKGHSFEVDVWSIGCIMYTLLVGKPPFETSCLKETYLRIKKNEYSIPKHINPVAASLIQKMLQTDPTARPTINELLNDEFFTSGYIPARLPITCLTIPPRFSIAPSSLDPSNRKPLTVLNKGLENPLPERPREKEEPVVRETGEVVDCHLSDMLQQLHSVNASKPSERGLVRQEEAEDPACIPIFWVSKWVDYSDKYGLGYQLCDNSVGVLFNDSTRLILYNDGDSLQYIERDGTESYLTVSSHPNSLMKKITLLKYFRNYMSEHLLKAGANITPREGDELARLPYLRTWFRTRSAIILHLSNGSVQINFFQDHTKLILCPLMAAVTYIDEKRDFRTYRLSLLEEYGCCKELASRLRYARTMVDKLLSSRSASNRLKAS
Chain of RAC-alpha serine/threonine-protein kinase (Homo sapiens) (P31749 whole entry): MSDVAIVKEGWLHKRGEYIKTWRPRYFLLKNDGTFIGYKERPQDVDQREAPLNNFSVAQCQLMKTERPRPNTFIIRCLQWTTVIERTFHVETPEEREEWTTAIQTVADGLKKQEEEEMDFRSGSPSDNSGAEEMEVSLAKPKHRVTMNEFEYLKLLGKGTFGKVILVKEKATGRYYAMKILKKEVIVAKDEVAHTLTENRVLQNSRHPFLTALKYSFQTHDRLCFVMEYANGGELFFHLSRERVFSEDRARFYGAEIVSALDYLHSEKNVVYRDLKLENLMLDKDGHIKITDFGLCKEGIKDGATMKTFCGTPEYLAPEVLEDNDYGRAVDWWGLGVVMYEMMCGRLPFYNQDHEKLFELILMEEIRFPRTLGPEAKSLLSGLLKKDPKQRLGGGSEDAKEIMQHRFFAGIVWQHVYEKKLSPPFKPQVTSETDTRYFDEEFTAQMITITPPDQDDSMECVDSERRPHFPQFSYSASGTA
Chain of Tyrosine-protein kinase Lck (Homo sapiens) (P06239 2-509 limits assumed): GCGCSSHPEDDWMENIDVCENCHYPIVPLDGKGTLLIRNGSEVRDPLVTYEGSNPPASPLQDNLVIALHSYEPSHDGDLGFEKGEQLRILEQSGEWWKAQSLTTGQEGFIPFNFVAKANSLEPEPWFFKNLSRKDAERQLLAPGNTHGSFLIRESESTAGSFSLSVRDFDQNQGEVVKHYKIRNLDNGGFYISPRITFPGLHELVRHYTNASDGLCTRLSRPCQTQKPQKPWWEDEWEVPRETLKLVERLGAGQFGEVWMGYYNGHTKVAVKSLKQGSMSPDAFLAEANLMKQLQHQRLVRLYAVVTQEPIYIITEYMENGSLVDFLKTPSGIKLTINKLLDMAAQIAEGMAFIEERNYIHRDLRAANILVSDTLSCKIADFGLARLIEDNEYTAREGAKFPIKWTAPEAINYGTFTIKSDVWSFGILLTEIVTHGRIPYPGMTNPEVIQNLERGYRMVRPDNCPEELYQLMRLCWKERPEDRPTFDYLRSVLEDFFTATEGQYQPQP

O=c1cc(-c2ccc(-c3ccccc3)cc2)c2ccc(N3CCC(NCCc4ccccc4)CC3)cc2o1
IC50 (A549): 2.14 µM
IC50 (K562): 2.45 µM
IC50 (HCT-116): 1.33 µM
IC50 (BXPC-3): 2.8 µM
IC50 (SK-OV-3): 3.29 µM
CC50 at 48 h [1]: 12.9 µM
selectivity ratio [2]: 14 to 18
inhibition [3]: Dose-dependent effect
inhibition [4]: Dose-dependent effect
inhibition [5]: Active
inhibition [6]: Active
inhibition (AGS [7]): Active
inhibition [8]: 1.75%
inhibition [9]: -1.18%
inhibition [10]: 9.44%
inhibition [11]: -2.51%
inhibition [12]: 5.58%
inhibition [13]: 9.87%
inhibition [14]: 2.77%
inhibition [15]: 1.07%
inhibition (Homo sapiens): Active
Activity (AGS [16]): 80.7%
Activity (AGS [17]): 35.77%
Activity (AGS [18]): 50.39%
Activity (AGS [19]): Dose-dependent effect
Activity (AGS [20]): Active
CI (AGS [21]): 1.13
CI (AGS [22]): 3.1
CI (AGS [23]): 1.14
CI (AGS [24]): 1.35
